# Compounds with a hit are over-represented: about 2.3% of the library has one in this group of screens.
# TRPC4 act: TRPC4 (mouse) channel activation. hit rate 0.49% among 310,000. B-score at 10 µM. HEK293 TRPC4beta/mu-opioid, Fluo4 calcium fluorescence; hits give high values;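 active = B-score above 5 SD of library B-scores, and initial fluorescence ratio not above library mean plus 5 SD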;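 note: positive B-score marks a calcium rise read as TRPC4 activation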
#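 System: HEK293 cells stably co-expressing mouse TRPC4beta and mu-opioid receptor; Schedule: Fluo4 dye loading 45 min at room temperature, 110 s recording; Detection: Fluo4 fluorescence, kinetic; Evaluation: B-scored integrated calcium fluorescence ratio; Controls: buffer (low) and maximal DAMGO (high).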
# TRPC6 act: mouse TRPC6 channel activation | Q61143 | HEK293-TRPC6 membrane potential dye fluorescence; hits give high values | B-score at 10 µM | hit rate 0.13% among 310,000;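 active = B-score of the integrated fluorescence ratio above library mean plus 3 SD, and starting fluorescence ratio within library mean plus 5 SD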;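 note: higher score means more depolarization so channel activation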
# TRPC4 potent: allosterically enhances the mouse TRPC4 cation channel | hit rate 0.42% among 310,000 | AID 2227 | Q9QUQ5 | HEK293 TRPC4beta/mu-opioid, DAMGO EC20, Fluo-4 Ca2+ flux; hits give high values | B-score at 10 µM;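 active = B-score of calcium response area above 5 SD of library B-scores, with initial fluorescence ratio within 5 SD of library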
# TRPC4 block: blocks the mouse TRPC4 cation channel. hit rate 0.39% among 300,000. AID 2247. B-score at 10 µM. HEK293 TRPC4beta/mu-opioid, DAMGO-evoked Fluo4 calcium flux; hits give low values. Q9QUQ5;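 active = B-score over 3 SD under the library average, no early fluorescence shift, positive overall ratio signal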
#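 Assay system: TRPC4beta/mu-opioid receptor HEK293 cell line; compound dosing: single concentration per test compound; detection: Fluo4 Ca2+ flux fluorescence; evaluation: per-well B score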
# TRPC6 inh: blocks the mouse TRPC6 cation channel; AID 2553; hit rate 1.1% among 310,000; Q61143; B-score at 10 µM; HEK293-TRPC6, membrane potential dye, ACh-evoked depolarization; hits give low values;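 active = B-score under library mean minus 3 SD, initial fluorescence not abnormally high, positive integrated signal ratio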;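 note: B-score derived from integrated fluorescence ratio over the kinetic read; more negative B-score means stronger inhibition of depolarization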
# A number is an active result; 0 = inactive.
SMILES,TRPC4 act,TRPC6 act,TRPC4 potent,TRPC4 block,TRPC6 inh
CCN(CC)CCN(C(=O)C1=COCCO1)c1nc2ccc(C)cc2s1,0,0,0,0,0
Cc1ccc(NC(=O)CN2CCc3ccccc3C2)cc1F,0,0,0,-7,0
O=C(c1nc2ccc(Cl)cn2c1CNCC[C@@H]1C[C@@H]2C=C[C@H]1C2)N1CCCCCCC1,64,0,0,0,0
CCOc1ccc(CSC(=N)N)cc1Cl,120,0,0,0,0
Cc1ccc(-c2c[n+](CC(=O)Nc3c(C)cccc3C)c3n2CCC3)cc1,0,0,0,0,0
Fc1ccc(COc2ccccc2CNCc2ccncc2)cc1,0,0,0,0,0
CC(C)C(NC(=O)c1ccco1)C(=O)NCC(c1ccco1)N(C)C (stereo not drawn),0,0,0,0,0
O=C(c1sc2ccccc2c1Cl)N(Cc1cccs1)C1CCS(=O)(=O)C1 (stereo not drawn),120,0,0,0,0
Cc1ccc2[nH]c3c(N4CCc5ccccc5C4)ncnc3c2c1,76,0,0,0,0
Cc1cc(OCC(=O)NNC(=O)CCc2ccccc2)ccc1Br,0,0,0,0,0
CCOC(=O)c1c(NC(=O)CC)sc2c1CCN(Cc1ccccc1)C2,0,0,0,0,0
O=C1CN(C(=O)COC(=O)C2CCN(S(=O)(=O)c3ccccc3C(F)(F)F)CC2)c2ccccc2N1,0,0,11,0,0
Cc1ccc(C)c(OCCCN2CCCC2)c1,0,0,11,0,0
Cc1ccc(S(=O)(=O)N2CCN(Cc3cc(C(C)(C)C)ccc3O)CC2)cc1,0,0,0,0,0
CCN1CCN(c2ncc(C(=O)Nc3c(F)cc(F)cc3Br)c3ccccc23)CC1,0,0,0,0,0
O=C(NCc1ccccc1)C1CCCN1S(=O)(=O)c1ccc(Cl)cc1 (stereo not drawn),0,0,0,0,0
CCN(CCC(=O)Nc1cc(OC)cc(OC)c1)Cc1ccccc1,60,0,0,0,0
Cc1cc(Br)ccc1OCCn1ccnc1,116,0,0,0,0
COc1ccc(F)cc1CSc1nnnn1-c1ccc(O)cc1,0,0,0,-5,0
COc1ccccc1C1=NOC(Cn2c(NCCCO)nc3c2c(=O)n(C)c(=O)n3C)C1 (stereo not drawn),0,0,0,0,0
CCCCC(=O)c1c(O)c2ccccc2oc1=O,0,0,0,0,0
Cc1ccccc1OCCCCc1c(C)n[nH]c1C,0,0,0,-6,0
N#Cc1c(N2CCCCC2)nc(N)c2c(N)nc3c(c12)CC(c1ccccc1)O3 (stereo not drawn),0,0,0,-9,0
CCOC(=O)C1=C(C)N(C)C(=S)NC1c1cccc(Cl)c1Cl (stereo not drawn),0,0,21,0,0
COc1cc(NC(=O)CSc2cc(C)c3cc(C)cc(C)c3n2)c(C(=O)O)cc1OC,0,0,0,0,0
SMILES,TRPC4 act,TRPC6 act,TRPC4 potent,TRPC4 block,TRPC6 inh
CC(=O)c1c2c3c(cccc3n(C)c1=O)C(=O)c1ccccc1-2,0,0,0,0,0
CC#CC(=O)N1CCC(Oc2cccc(C(=O)NCc3ccccn3)c2)CC1,0,0,0,0,0
O=C(Nc1ccc([N+](=O)[O-])cn1)C1CCCCC1,0,0,22,0,0
CC(NCC(O)COCCC12CC3CC(CC(C3)C1)C2)c1ccccc1 (stereo not drawn),83,0,0,0,0
CC(C)Cc1ccc(CN2CCCC(NC(=O)CCN3CCCO3)C2)cc1 (stereo not drawn),0,0,0,0,0
Cc1c(C(=O)NC(=S)Nc2ccccc2N2CCCC2)cccc1[N+](=O)[O-],0,0,13,0,0
CC1CN(C(=O)CCC(=O)NCCc2ccccc2)c2ccccc2O1 (stereo not drawn),0,0,0,0,0
CSc1ccc(C(=O)NCC(c2ccco2)N(C)C)cc1[N+](=O)[O-] (stereo not drawn),293,0,0,0,0
